Data set [1] relates to LoVo. In words: Antiproliferative activity against human LoVo cells after 96 hrs by MTT assay. In kind it is functional. (In general: Tetrazolium dyes change colour on reduction, which living cells bring about.)
Data set [2] relates to A549. As to the kind of experiment: Antiproliferative activity against human A549 cells after 96 hrs by MTT assay. The data set is classed as functional. The conditions noted are these: A549, 96 h.
Data set [3] is described as follows: Drug degradation in DMEM cell culture medium assessed as (E)-5-(Hydroxyimino)-10-methyl-2,3,4,5-tetrahydroazepino[3,4-b]indol-1(10H)-one at 10 to 100 nmol after 7 days by NMR analysis. The data set is classed as physicochemical. The note with it: 168 h. In a few lines:
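Two solutions of the compound in cell culture medium (10 and 100) were held at 37 °C for seven days. They were then extracted with ethyl acetate, and breakdown was assessed by NMR.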

For data set [4], the system named is PC-3. In words: Antiproliferative activity against human PC3 cells after 96 hrs by MTT assay. The data set is classed as functional. The note with it: PC-3, 96 h.
Data set [5] has as its target Cyclin-dependent kinase 2/cyclin A (Homo sapiens) (UniProt P24941+P20248+P78396). In words: Inhibition of recombinant CDK2/cyclin A expressed in Sf21 cells using histone H1 as substrate at 10 uM after 10 mins by scintillation counting in presence of [32P]ATP. The gist of the method:
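CDK2/cyclin A was combined on ice with histone H1 substrate in kit buffer, then inhibitor was added. Prediluted ³²P-ATP with MgCl2 and cold ATP was added, and tubes were shaken for 10 min at 30 °C. Aliquots were spotted on phosphocellulose paper, washed three times in 0.75% phosphoric acid, rinsed in acetone and counted by scintillation. Percent inhibition versus an untreated control is the mean of duplicate experiments.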

Data set [6] relates to MCF7. As to the kind of experiment: Antiproliferative activity against human MCF7 cells after 96 hrs by MTT assay. The conditions noted are these: MCF7, 96 h. The data set is classed as functional.
Data set [7] concerns Jurkat. In words: Inhibition of PMA- and PHA-stimulated IL2 production in human Jurkat T cells incubated for 30 mins prior to PMA- and PHA-stimulation by competitive enzyme immunoassay. The data set is classed as functional, cell-based.
The test system of data set [8] is CCRF-CEM. In words: Growth inhibition of human CCRF-CEM cells up to 48 hrs by trypan blue exclusion assay. The data set is classed as functional.
Data set [9] concerns the target Cyclin-dependent kinase 2/cyclin A (Homo sapiens, UniProt P24941). In words: Inhibition of CDK2/cyclin A. In kind it is protein-complex assay.
Data set [10] addresses Cyclin-dependent kinase 2/cyclin E1 (Homo sapiens, UniProt P24941). In words: Inhibition of CDK2/cyclin E. The data set is classed as protein-complex assay.
Data set [11] can be described thus: Inhibition of starfish CDK1/cyclin B using histone H1 as substrate after 10 mins in presence of [gamma32P}ATP. The arrangement: species or system Asteroidea.

Structures are written as SMILES.

For the compound `Cn1c2c(c3ccccc31)/C(=N/OCC1CCCCC1)CCNC2=O`, the GI50 in [1] amounted to 20.5 µM; in [2], 32.1 µM; in [4], 29.1 µM; in data set [6], 23.3 µM. The Drug degradation result in data set [3] is “Not Active”. In addition, the inhibition in data set [5] was 12%.

With `Nc1nc(C2=C3C(=Nc4ccccc43)C(=O)NCC2)c(O)[nH]1`, the IC50 in data set [7] was found to be 3.5 µM. The GI50 in data set [8] came out at 1.7 µM.

In the case of `O=C1NCC/C(=N\OCc2ccccc2)c2c1[nH]c1ccccc21`, the GI50 in [1] was 24.3 µM; in data set [2], 34.9 µM; in [4] it was 23.4 µM; in [6], 28.1 µM. The inhibition in data set [5] turned out to be 32%.

With `Cn1c(Br)c(Br)c2c1C(=O)NCC/C2=N\OCC1CCCCC1`, in [5], the inhibition is 13%.

On to `Cn1c2c(c3ccccc31)C(=O)CCNC2=O`, for which the GI50 in data set [1] was 36.8 µM; in data set [2] it was more than 100 µM; in data set [4], more than 100 µM; in data set [6], more than 100 µM.

Take `O=C1CCNC(=O)c2[nH]ccc21` [ALDISIN]: the GI50 in data set [1], in data set [2], in data set [4] and in [6] was more than 100 µM each time.

On to `O=C1NCC/C(=N\O)c2c1[nH]c1ccccc21`, for which the GI50 in data set [1] was 40.5 µM; in data set [2], more than 100 µM; in data set [4] it was more than 100 µM; in [6], more than 100 µM.

As for `Cn1c2c(c3ccccc31)/C(=N/OCc1ccccc1)CCNC2=O`, the Drug degradation in data set [3] is 50%.

Consider `Cn1c(Br)c(Br)c2c1C(=O)NCC/C2=N\OCc1ccccc1`, for which, in [5], the inhibition stood at 22%.

For the compound `NC1=NC(=O)/C(=C2\CCNC(=O)c3[nH]c(Br)cc32)N1` [HYMENIALDISINE], the IC50 in data set [9] stood at 0.07 µM; in [10] it was 0.04 µM.

Consider `O=C1NCC/C(=N\O)c2c1[nH]c1ccc(Br)cc21`, for which the GI50 in [1] came to 27.2 µM; in data set [2] it was 63.3 µM; in data set [4], 46.2 µM; in [6], 54.6 µM. Also, the inhibition in [5] worked out at 45%.

In the case of `O=C1Cc2c([nH]c3ccc(Br)cc23)-c2ccccc2N1` [KENPAULLONE], the IC50 in data set [11] was found to be 0.4 µM.

Consider `Cn1c2c(c3ccccc31)/C(=N/O)CCNC2=O`, for which the GI50 was 51.3 µM in data set [1], more than 100 µM in data set [2], more than 100 µM in [4] and more than 100 µM in data set [6].

`O=C1NCCC(=O)c2c1[nH]c1ccccc21`: the GI50 in [1] was 36.9 µM; in data set [2], 97.7 µM; in data set [4], more than 100 µM; in [6], more than 100 µM.

On to `O=C1NCC/C(=N\OCc2ccccc2)c2c1[nH]c(Br)c2Br`, for which, in data set [5], the inhibition stood at 0%.

The term GI50 denotes the concentration giving 50% growth inhibition. Read a low GI50 as greater sensitivity of the cells. What is called inhibition is the share of the control response that was lost under treatment. For orientation: IC50 means the concentration at which inhibition is half-maximal.

The record behind these values is ChEMBL document CHEMBL2086357 (Eur J Med Chem, 2012).
